Measurements: PMC3756293 (Translational Psychiatry, 2013)
Entries after “also recorded” stand apart in the source; their conditions may differ. Read-outs that look alike come from different tables or passages of the source.

How the values were obtained:
[1] = Plasma pharmacokinetics of ABT-384 and metabolites after five daily doses; assay type: in vivo, human
[2] = CSF pharmacokinetics of ABT-384 and acid metabolite after five daily doses; assay type: in vivo, human; settings: for CSF levels as percent of the free plasma levels / CSF levels as percent of the total plasma levels: 1-50 mg QD for 5 days; for CSF/free plasma exposure ratio: across the dose range tested (1-50 mg QD)
Summary of the method: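 Two subjects received 50 mg QD for 5 days. CSF was drawn by catheter before dosing, every 30 min for 8 h, and at 9, 12, 16 and 24 h. Other subjects were sampled hourly during the D4 cortisol infusions plus set post-dose times. Parent and acid metabolite were measured by validated HPLC–MS with D6 stable-label internal standards, injected directly without online solid-phase extraction.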

[3] = 1 mg ABT-384 QD for 7 days; cited from earlier work
[4] = biological target: T1, 11-beta-hydroxysteroid dehydrogenase type 1 (HSD-1) (Homo sapiens, UniProt P28845); assay type: in vivo; settings: regimens of 1-50 mg ABT-384 QD for 5 days, spot urine
T1 sequence (P28845 whole entry): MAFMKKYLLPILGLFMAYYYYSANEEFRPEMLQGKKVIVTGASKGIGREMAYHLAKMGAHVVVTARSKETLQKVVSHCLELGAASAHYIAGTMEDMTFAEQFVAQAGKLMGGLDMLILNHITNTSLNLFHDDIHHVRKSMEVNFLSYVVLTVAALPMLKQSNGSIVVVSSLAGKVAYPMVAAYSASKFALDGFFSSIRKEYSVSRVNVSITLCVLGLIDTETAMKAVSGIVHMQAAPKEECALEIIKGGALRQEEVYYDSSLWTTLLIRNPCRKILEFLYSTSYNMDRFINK

[5] = biological target: T1, 11-beta-hydroxysteroid dehydrogenase type 1 (HSD-1); assay type: in vivo
Summary of the method: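 During primed continuous D4 cortisol infusions after five daily doses, plasma was collected hourly. Labeled cortisol and cortisone were measured by mass spectrometry, and the plasma D3 cortisol/D3 cortisone ratio served as a measure of total-body HSD-1 activity.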

[6] = biological target: T1, 11-beta-hydroxysteroid dehydrogenase type 1 (HSD-1); assay: Peripheral HSD-1 inhibition: 1-; assay type: in vivo
Summary of the method: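 Plasma was sampled hourly during two 8 h D4 cortisol infusions on Days 5–6, after 5 days of once-daily dosing. Inhibition = 1 − (plasma D3 cortisol/plasma D4 cortisol), where 1 approximates the steady-state ratio seen in untreated control subjects. Values are given per time point across both infusions (16 time points).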

[7] = biological target: T1, 11-beta-hydroxysteroid dehydrogenase type 1 (HSD-1); assay type: in vivo; remark: listed apart in the source
[8] = Safety and tolerability in the clinical study; assay type: in vivo, human
Summary of the method: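 This open-label, single-site multiple-dose study ran 1–50 mg QD for 5 days. Subjects were confined from Day −1 until at least 48 h after CSF catheter removal, and adverse events were recorded until 30 days after the last dose.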

HSD-1 = HSD-1 (Homo sapiens, UniProt P28845); assay: HSD-1 binding and dissociation kinetics in vitro; settings: data on file
Chain of HSD-1 (P28845 whole entry): as above

[9] = Preclinical tissue distribution, liver relative to plasma; assay type: in vivo; settings: rats; data on file
[10] = as above; assay type: in vivo; settings: monkeys; data on file
[11] = biological target: T1, 11-beta-hydroxysteroid dehydrogenase type 1 (HSD-1); settings: cited from earlier work
[12] = daily doses up to 100 mg, healthy volunteers and elderly subjects; cited from earlier work
[13] = 1-50 mg ABT-384 QD for 5 days, healthy men

O=C(O)C(O)(c1cccs1)c1cccs1 [Acid Metabolite]
mean acid metabolite/parent AUC0-24 ratio in plasma ([1]; plasma): < 20% | mean acid metabolite/parent Cmax ratio in plasma ([1]; plasma): < 10% | mean metabolite/parent Cmax ratio ([1]; plasma, 1-50 mg QD for 5 days): 6–9% | CSF levels as percent of the free plasma levels [2]: 110–150% | CSF levels as percent of the total plasma levels [2]: 3–4% | mean acid metabolite/parent AUC0-24 ratio in CSF ([2]; CSF): 70–90% | mean acid metabolite/parent Cmax ratio in CSF ([2]; CSF): ~40% | CSF/free plasma exposure ratio [2]: greater than 1 | mean plasma Cmax [3]: 0.31 ng/mL

CC(C)(C(=O)NC1C2CC3CC1CC(C(N)=O)(C3)C2)N1CCN(c2ccc(C(F)(F)F)cn2)CC1 (centres unmarked) [ABT-384]
time to peak levels in the plasma ([1]; after last dose on Day 5, 1-50 mg QD): 1.5 to 3 h | plasma Cmax at which full peripheral HSD-1 inhibition was observed ([1]; man): ~2 ng/mL | CSF levels as percent of the free plasma levels [2]: 10–50% | CSF levels as percent of the total plasma levels [2]: 0.3–1% | CSF/free plasma exposure ratio [2]: less than 0.5 | time to peak levels in the CSF ([2]; after last dose on Day 5): 2.5 to 5 h | hepatic HSD-1 inhibition [4]: full hepatic HSD-1 inhibition | peripheral HSD-1 inhibition ([5]; 1 mg QD, each hour from 33 to 40 h after the last dose): 81–87% | peripheral HSD-1 inhibition ([5]; ABT-384 1 mg daily, five daily doses, up to 40 h after last dose): ≥ 81% | peripheral HSD-1 inhibition ([5]; ABT-384 regimens ⩾2 mg daily, five daily doses, up to 40 h after last dose): ≥ 88% | HSD-1 inhibition predicted from plasma Cmax ([5]; plasma Cmax ~2 ng ml^−1, assuming reversible inhibition, in the absence of preferential tissue distribution): ~60% | peripheral HSD-1 inhibition ([6]; 1 mg regimen, at 40 h after the last dose): ~86% | peripheral HSD-1 inhibition ([6]; 1 mg regimen, each of eight time points up to 8 h after the last dose): ~90% | peripheral HSD-1 inhibition ([6]; 2, 10 and 50 mg QD, each of 16 time points up to 40 h after the last dose): 91–93% | CNS HSD-1 inhibition (CNS formation of D3 cortisol) ([7]; 1 mg ABT-384 QD for 5 days): partial but substantial CNS HSD-1 inhibition; also recorded: Reduced CNS D3 cortisol formation | intrinsic CSF D3 cortisol compared with the level attained in the absence of study drug ([7]; 1 mg regimen, hours 4-8 of each D4 cortisol infusion): approximately two- to three-fold lower | CNS HSD-1 inhibition (CNS formation of D3 cortisol) ([7]; 2-50 mg ABT-384 QD for 5 days, through 40 h after the last dose): full CNS HSD-1 inhibition; also recorded: essentially complete CNS HSD-1 inhibition; also recorded: Complete blockade of D3 cortisol formation in the CNS | minimum daily dose to achieve full CNS HSD-1 inhibition ([7]; QD dosing): ≤ 2 mg | adrenocorticotropic hormone or cortisol values above normal [8, 13]: No subject showed adrenocorticotropic hormone or cortisol values above normal | changes of clinical laboratory tests, vital signs or electrocardiography parameters [8, 13]: No clinically significant changes | deaths, serious adverse events, discontinuations due to adverse events [8, 13]: No deaths, other serious adverse events or discontinuations due to adverse events occurred | tolerability ([8]; regimens of 1-50 mg ABT-384 QD for 5 days): well tolerated | binding to and dissociation from HSD-1 (HSD-1): rapid binding to, and very slow dissociation from; also recorded: rapid binding, slow dissociation kinetics | distribution to the liver relative to the plasma [9]: preferentially distributes to the liver | distribution to the liver relative to the plasma [10]: preferentially distributes to the liver | decrease of ratio of urine cortisol metabolites to cortisone metabolite ([11]; 1-100 mg ABT-384 QD for 7 days, 24-h urine collection): 87–97% | hepatic HSD-1 inhibition ([11]; regimens from 1 mg daily (1 mg QD for 7 days)): fully inhibited hepatic HSD-1; also recorded: full hepatic HSD-1 inhibition for 24 h | mean plasma Cmax [3]: 9.41 ng/mL | tolerability [12]: generally well tolerated
